High-throughput results deposited in PubChem BioAssay by Sanford-Burnham Center for Chemical Genomics.
Sampled rows, rich in hits. Any-hit rate of the full collection: about 3.1%.
UBC13 inh: inhibitors of human UBC13 polyubiquitin chain formation; TR-FRET; inhibition, % at 20 µM; 330,000 tested, 0.47% active; in the data active = inhibition above about 45%, passing the limit was not always enough
Target sequence (P61088 whole entry, looked up): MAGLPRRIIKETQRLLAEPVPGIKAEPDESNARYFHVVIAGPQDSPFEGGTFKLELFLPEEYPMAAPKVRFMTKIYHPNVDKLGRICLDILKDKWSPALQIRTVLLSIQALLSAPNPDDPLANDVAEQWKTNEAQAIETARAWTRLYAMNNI
SENP8 block-1: SENP8 protease inhibition; inhibition, % at 10 µM; 330,000 tested, 1.2% active; purified SENP8, Z-RLRGG-aminoluciferin cleavage, luminescence; in the data active = inhibition above about 50%
Target sequence (Q96LD8 whole entry, looked up): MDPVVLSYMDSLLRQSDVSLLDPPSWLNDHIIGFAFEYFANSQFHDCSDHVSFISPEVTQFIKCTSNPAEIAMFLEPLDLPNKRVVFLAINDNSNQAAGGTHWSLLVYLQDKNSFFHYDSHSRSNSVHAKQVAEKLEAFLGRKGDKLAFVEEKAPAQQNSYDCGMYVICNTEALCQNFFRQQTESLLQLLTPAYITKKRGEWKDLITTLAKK
SENP6 block: blocks the human protease SENP6. AID 2599. inhibition, % at 10 µM. Q9GZR1. Recombinant SENP6 catalytic domain, aminoluciferin luminescence. 330,000 tested, 1.8% active;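 active = inhibition above about 50% at the single tested dose, limit read from the data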;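 note: plate controls were DMSO wells with enzyme for no effect and DMSO wells lacking enzyme for full effect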
SENP7 inh: SENP7 protease inhibition | inhibition, % at 5 µM | 330,000 tested, 1.5% active | AID 434973 | recombinant SENP7, Z-RLRGG-aminoluciferin luminescence, 40 min;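 active = inhibition above about 50% at the single test dose, limit read from the data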;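 note: plate controls were DMSO with enzyme for no effect and no enzyme buffer wells for full effect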
SENP8 block-2: blocks human SENP8 cleavage of Nedd8 substrate; Q96LD8; recombinant SENP8, Nedd8 substrate fluorescence; inhibition, % at 20 µM; 360,000 tested, 0.64% active; in the data active = inhibition mostly above about 40%, no sharp cut-off; inactive = mostly below about 27%
Apaf-1 inh: human Apaf-1 inhibition; O14727; reconstituted apoptosome caspase-3 activity, DEVD-Rh110 fluorescence; inhibition, % at 20 µM; 330,000 tested, 0.71% active; active = inhibition of at least 40% at 20 µM;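 note: plate controls were DMSO wells for no effect and DEVD-CHO caspase inhibitor wells for full effect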
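Assay system: Apoptosome proteins | Medium: pH 7.5 Hepes buffer with CHAPS, BSA, DTT | Also added: Cytochrome c and DEVD-Rh110 substrate | Times: 30 min plus 50 min, RT | Detection: Rhodamine 110 fluorescence at Ex 480/Em 540 nm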
SENP8 conf: confirmation of human SENP8 protease inhibitors | shares compounds with SENP7 inh | Recombinant SENP8, Z-RLRGG-aminoluciferin luminescence, 60 min | inhibition, % at 12.5 µM | 6,200 tested, 40% active | AID 488912;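 active = mean inhibition across replicates above about 50%, limit read from the data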
SENP6 conf: human SENP6 inhibition, confirmed. shares compounds with SENP7 inh. recombinant SENP6, Z-RLRGG-aminoluciferin luminescence. inhibition, % at 12.5 µM. 6,200 tested, 58% active
SENP7 conf: human SENP7 inhibition, confirmed. shares compounds with SENP7 inh. recombinant SENP7, Z-RLRGG-aminoluciferin luminescence, 40 min. inhibition, % at 12.5 µM. 6,200 tested, 69% active. AID 488917
Casp3 select: inhibits human caspase-3 in SENP selectivity test. shares compounds with SENP7 inh. purified caspase-3, Z-DEVD-aminoluciferin luminescence, 60 min. inhibition, % at 12.5 µM. 6,200 tested, 60% active. AID 488918;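 active = mean inhibition above about 50%, limit read from the data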;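 note: plate controls were enzyme with DMSO for no effect and wells without caspase-3 for full effect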
Target sequence (P42574 28-227 limits assumed): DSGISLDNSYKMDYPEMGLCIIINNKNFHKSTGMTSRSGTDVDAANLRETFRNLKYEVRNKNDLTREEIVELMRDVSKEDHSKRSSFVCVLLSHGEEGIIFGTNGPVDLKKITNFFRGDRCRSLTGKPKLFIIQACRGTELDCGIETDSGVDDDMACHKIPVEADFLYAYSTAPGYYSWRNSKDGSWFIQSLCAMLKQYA
SENP luc ctr: luminescence interference (SENP counter-screen) | AID 488919 | 6,200 tested, 39% active | inhibition, % at 12.5 µM | Pre-incubated SENP8/Z-RLRGG-aminoluciferin, luciferase luminescence interference | shares compounds with SENP7 inh;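 active = mean inhibition above about 50% when retested at one dose, limit read from the data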;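 note: plate controls were DMSO wells with completed reaction for no effect and substrate without enzyme for full effect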
Numbers without * were called inactive; i = inactive; x = no result given.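 Rule for the calls, unless noted: active = mean inhibition above about 50% in the one-dose retest (limit read from the data); inactive = the rest.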

SMILES	UBC13 inh	SENP8 block-1	SENP6 block	SENP7 inh	SENP8 block-2	Apaf-1 inh	SENP8 conf	SENP6 conf	SENP7 conf	Casp3 select	SENP luc ctr
CCCOc1ccc(F)cc1-c1cc(C(=O)Nc2ccc(OC)cc2C)[nH]n1	x	x	x	x	9.1	x	x	x	x	x	x
CC1=NN(C(N)=S)C(=O)C1N=Nc1ccc(S(N)(=O)=O)cc1 (stereo not drawn)	-16.7	11.9	50.9*	27.5	23.5	-0.2	23.0	22.5	70.4*	74.3*	57.0*
COc1cccc(C(C)(O)c2nc(-c3ccc(F)cc3OC)cs2)c1 (stereo not drawn)	x	x	x	x	7.5	x	x	x	x	x	x
COc1ccc(C(=O)c2c3ccccc3[n+]([O-])n2CCCN)cc1	-12.1	0.7	7.5	1.0	-28.2	7.7	x	x	x	x	x
O=c1[nH]c(/C=C/c2ccccc2F)nc2ccccc12	6.9	83.4*	91.7*	96.4*	i	-18.5	75.6*	78.9*	89.4*	90.9*	22.0
O=c1c2ccccc2sn1-c1ccc(F)cc1	-4.3	74.4*	81.8*	35.8	11.3	22.1	83.7*	84.1*	95.7*	91.3*	83.6*
COc1cccc(C(=O)Nc2ccc(C3CC3(Cl)Cl)cc2)c1 (stereo not drawn)	-11.1	92.3*	85.1*	94.0*	12.5	26.0	96.0*	96.6*	102.9*	91.8*	39.6
CN1CCN(c2ccc(NC(=O)c3cccc(OCc4ccccc4)c3)cc2)CC1	32.1	21.0	58.7*	29.2	28.5	19.5	23.2	10.8	23.3	15.1	3.7
Oc1ccc(/C=N/Nc2cccc3cccnc23)c(O)c1	3.9	82.3*	88.6*	77.3*	-22.3	-4.4	72.9*	88.8*	99.3*	65.0*	20.1
Cc1cc2c(cc1C)C(=O)NC(C)(C)C2	4.5	-4.3	-0.6	58.8*	6.4	-10.0	6.4	6.3	1.5	0.7	-3.0
O=C(O)c1cccc(NC(=S)N/N=C/c2ccccn2)c1	-10.6	61.7*	47.9	77.4*	-6.7	-6.9	77.0*	75.6*	94.8*	36.6	74.7*
COc1ccc2cc3cc(C(=O)N4CCN(C5CCCCC5)CC4)oc3nc2c1	12.0	-2.2	4.3	2.8	-442.5	15.3	x	x	x	x	x
CCC(=O)N1CC2(c3ccccc3)CN(C(=O)CC)CC(c3ccccc3)(C1)C2=O	-10.9	-6.4	-2.6	-4.1	16.6	5.6	x	x	x	x	x
Cc1ccc2nc(-c3ccccc3)cn2c1	10.6	95.2*	99.5*	98.8*	-404.0	-4.4	99.1*	100.2*	103.0*	98.8*	98.3*
Cc1cc2cc(C#N)c(SCC(=O)Nc3nonc3C)nc2cc1C	-7.6	-4.7	99.2*	-2.6	-36.5	2.9	-25.7	-19.8	-10.2	-10.1	-5.4
COc1cc(F)ccc1-c1csc(C(O)(c2ccccc2)C(F)(F)F)n1 (stereo not drawn)	x	x	x	x	9.8	x	x	x	x	x	x
COc1ccc(CCNC2CC(=O)N(N(C)C)C2=O)cc1OC (stereo not drawn)	1.1	0.3	14.1	4.8	2.9	-2.3	x	x	x	x	x
COc1ccc(-c2nc3ccccc3[nH]2)cc1	5.9	95.5*	93.9*	97.4*	-25.2	-27.4	95.9*	98.2*	102.8*	98.0*	96.4*
COc1ccc(Cn2c(C3CC3)nc3ccc(NC(=O)C4CC4)cc3c2=O)cc1	-1.5	38.1	7.6	67.3*	-93.0	11.6	8.6	3.1	91.5*	57.6*	-4.2
CC(C)CC1C(=O)N(Cc2cn(Cc3ccco3)nn2)CCS(=O)(=O)N1Cc1ccc(-c2ccc(F)cc2)cc1 (stereo not drawn)	x	x	x	x	-2.5	x	x	x	x	x	x
Cc1ccc(S(=O)(=O)c2n[nH]n3c2nc(=O)c2ccccc23)cc1	0.7	1.1	-14.1	8.3	-237.0	-4.0	x	x	x	x	x
O=[N+]([O-])c1ccc(O)c(C2=NNC(c3ccccc3F)C2)c1 (stereo not drawn)	-7.5	85.0*	-15.8	39.0	22.1	10.2	-3.9	85.8*	96.8*	37.7	50.0*
c1coc(CNc2nc3ccccc3s2)c1	-0.8	16.9	57.9*	42.5	12.0	4.2	23.4	22.8	69.7*	55.4*	41.2
Cc1ccccc1Cn1nnc(-c2cccc(C(=O)O)c2)n1	-3.9	31.2	70.8*	33.1	6.5	1.8	63.7*	60.9*	86.2*	52.2*	72.0*
Cc1cc2ncn(S(=O)(=O)c3ccc(S(=O)(=O)N4CCCCCC4)cc3)c2cc1C	8.2	-7.9	-0.2	67.5*	5.3	-12.0	-5.4	-0.8	4.5	2.9	-2.7
SMILES	UBC13 inh	SENP8 block-1	SENP6 block	SENP7 inh	SENP8 block-2	Apaf-1 inh	SENP8 conf	SENP6 conf	SENP7 conf	Casp3 select	SENP luc ctr
CCN(CC)CC(C)(C)C(=O)/C=C/c1ccc(/C=C/C(=O)C(C)(C)CN(CC)CC)cc1	x	x	x	x	12.5	x	x	x	x	x	x
O=C(NCc1cccc(C(F)(F)F)c1)C1C(=O)Nc2ccccc2C(=O)N1C1CCCC1 (stereo not drawn)	x	x	x	x	-94.4	x	x	x	x	x	x
O=C(O)c1cccc(-c2nnn(Cc3ccccc3Cl)n2)c1	-2.5	55.8*	82.4*	43.0	18.0	1.4	12.1	82.8*	93.5*	44.2	44.4
CSc1ncnc2c1ncn2CCCNc1ccc(C)c(C)c1	x	x	x	x	19.4	x	x	x	x	x	x
Clc1ccc(COn2nnc3ccccc32)c(Cl)c1	7.4	10.4	60.0*	36.0	-7.9	4.3	45.8	46.2	76.6*	35.7	47.0
COc1ccc(NC(=O)c2cc(-c3sc(NC(=O)c4ccccc4)nc3C)n(-c3ccc(Br)cc3)n2)cc1	x	x	x	x	-241.7	x	x	x	x	x	x
CCCCNC(=O)C1(C)CCN1C(=O)c1ccc(F)cc1Cl (stereo not drawn)	x	x	x	x	5.2	x	x	x	x	x	x
Cc1cccc(C(=O)O/N=C(\N)c2ccc(Br)cc2)c1	-3.1	7.9	37.8	24.7	-5.2	-2.2	x	x	x	x	x
Cc1cn([C@H]2C[C@H](O)[C@@H](CNC/C=C/c3ccccc3[N+](=O)[O-])O2)c(=O)[nH]c1=O	x	x	x	x	22.4	x	x	x	x	x	x
Fc1ccc(-c2csc(Nc3ccccn3)n2)c(F)c1	6.7	86.9*	86.5*	86.0*	-2.8	8.0	72.5*	87.3*	99.2*	67.6*	47.2
O=C(Nc1nc2ccccc2[nH]1)Nc1ccccc1F	2.1	39.2	59.8*	39.7	15.4	4.0	13.5	53.8*	37.5	30.8	4.7
O=c1[nH]c(Nc2ccccc2)cc2cc(Br)ccc12	-68.2	96.5*	96.0*	93.7*	-173.5	97.9*	95.9*	98.0*	96.1*	95.2*	17.6
